Kir21 block: inhibitors of mouse Kir2.1 inward-rectifier potassium channel; Inward rectifier potassium channel 2 (Mus musculus), P35561; HEK293-Kir2.1, FluxOR thallium flux fluorescence; hits give low values; B-score at 10 µM; 0.85% of 310,000 active; AID 1672, 2009;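 active = fluorescence ratio B-score at or below minus 3 SD of library scores, with starting-brightness B-score within 2 SD, cut at about -4.2 in these data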;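 note: channel flux triggered by added potassium and thallium sulfate stimulus; B-score of peak minus minimum fluorescence over baseline after thallium stimulus; more negative B-score means stronger Kir2.1 block with less thallium influx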
MrgX1 antag: antagonists of human MrgX1 receptor, primary screen, HEK293 cells, Fluo-4 calcium flux | B-score at 10 µM | BAM8-22 antagonism; hits give low values | 1.3% of 310,000 active | Mas-related G-protein coupled receptor member X1 (Homo sapiens), Q96LB2;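 active = calcium-response B-score plate-corrected more than 3 library SD below zero, starting fluorescence within 5 deviations, no agonist response on first addition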;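 note: peak minus trough fluorescence over baseline after final BAM8-22 challenge near maximal dose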
Target sequence (Q96LB2 whole entry, looked up): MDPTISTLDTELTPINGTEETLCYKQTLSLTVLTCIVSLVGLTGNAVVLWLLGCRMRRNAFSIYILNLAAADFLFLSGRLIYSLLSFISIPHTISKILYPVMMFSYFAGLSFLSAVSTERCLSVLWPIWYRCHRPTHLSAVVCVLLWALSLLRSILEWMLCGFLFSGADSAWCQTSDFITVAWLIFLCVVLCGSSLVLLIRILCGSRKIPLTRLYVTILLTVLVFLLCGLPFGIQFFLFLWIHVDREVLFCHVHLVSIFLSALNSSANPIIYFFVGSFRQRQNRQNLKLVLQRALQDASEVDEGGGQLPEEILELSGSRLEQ
RGS4 act: RGS4 potentiators or activators, primary screen, cell-based, HEK293 M3R inducible RGS4, calcium flux | B-score at 10 µM | carbachol calcium flux Fluo4; hits give low values | 0.92% of 310,000 active | AID 463111, 2010;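 active = B-score of the integrated calcium signal more than 4 SD below the library mean, with starting fluorescence not abnormally high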;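 note: negative B-score means reduced calcium response which marks RGS4 activation or potentiation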
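test system = M3R-expressing HEK293 line, RGS4 induced by doxycycline | probe or stimulus = carbachol at ECmax as muscarinic agonist stimulus | timing = dye loading 30 min 37 °C, buffer rest 30 min RT | signal = calcium dye Fluo4 fluorescence | evaluation = B score from integrated fluorescence ratio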
MrgX1 ag: agonists of human MrgX1 receptor, primary screen, HEK293 cells, Fluo-4 calcium flux. AID 588627, 2011. B-score at 10 µM. Fluo-4 calcium fluorescence, agonist mode; hits give high values. 0.44% of 310,000 active. Mas-related G-protein coupled receptor member X1 (Homo sapiens), Q96LB2;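 active = calcium response B-score plate-corrected fluorescence ratio at least 3 library SD, with starting fluorescence B-score inside 5 SD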
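Material – MrgX1-expressing HEK293 cells · Input – 15,000 cells seeded per well · Dosing – compound as first of three additions · Times – overnight seeding, then 1 h dark dye loading · Measured by – kinetic Fluo-4 NW fluorescence of intracellular calcium · Read-out – B-scored fluorescence response ratio · Benchmarks – positive and negative control wells on each plate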
RGS4 block: RGS4 inhibitors, primary screen, cell-based, HEK293 M3R inducible RGS4, calcium flux; 0.45% of 310,000 active; Fluo-4 calcium flux; hits give high values; triggered by carbachol at its EC20; B-score at 10 µM; AID 463165, 2010; Regulator of G-protein signaling 4 (Homo sapiens), P49798;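 active = B-score, a plate-corrected calcium signal, over three deviations above library mean, with baseline fluorescence within five deviations of library mean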;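 note: RGS4 expression induced by doxycycline in cells with stable M3 receptor; B-score is computed from the integrated fluorescence ratio over baseline after carbachol; higher B-score means a larger calcium signal and so more RGS4 inhibition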
Target sequence (P49798 whole entry, looked up): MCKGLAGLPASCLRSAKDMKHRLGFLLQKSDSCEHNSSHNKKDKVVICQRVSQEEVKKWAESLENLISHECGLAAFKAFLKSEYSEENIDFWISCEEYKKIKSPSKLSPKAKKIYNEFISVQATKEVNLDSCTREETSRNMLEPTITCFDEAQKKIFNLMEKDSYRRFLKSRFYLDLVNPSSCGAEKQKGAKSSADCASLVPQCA
MrgX1 PAM: positive allosteric modulators of MrgX1, primary screen, HEK293 cells, Fluo-4 calcium flux. Mas-related G-protein coupled receptor member X1 (Homo sapiens), Q96LB2. B-score at 10 µM. 0.63% of 310,000 active. FDSS; hits give high values;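 active = plate-corrected calcium response at least 3 library SD above typical, normal starting fluorescence, not activating the receptor alone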;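 note: compound read alongside a low EC10 to EC30 dose of BAM8-22 agonist; peak minus trough fluorescence over baseline measured at the second addition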
* = called active by the depositor; i = inactive; . = no result given. Rows were chosen to be rich in hits. Some 4.1% of all compounds tested hit in one or more screens of this group.

SMILES	Kir21 block	MrgX1 antag	RGS4 act	MrgX1 ag	RGS4 block	MrgX1 PAM
CN(Cc1ccccc1)C(=O)c1cc2cc(F)ccc2[nH]1	0.27	i	i	i	i	i
OCCN(CC#CC(O)(c1ccccc1)c1ccccc1)CCO	-0.46	i	i	i	i	i
COCCCNC(=O)c1nc2c(nnn2Cc2cc(C)ccc2C)c(=O)[nH]1	2.2	i	i	i	i	i
Cn1c(-c2ccccc2)cnc1NCc1ccc(F)cc1	-4.9*	.	i	.	i	.
CSc1ccc(OC2CCN(Cc3ccccc3)CC2)cc1	-20*	i	-7.9*	i	i	i
CCOc1ccc(N(Cc2cc3cc(OC)ccc3[nH]c2=O)S(C)(=O)=O)cc1	1	i	i	i	i	i
Cc1ccc(N(CC(O)Cn2c3ccccc3c3ccccc32)S(C)(=O)=O)cc1 (centres undefined)	-2.7	i	i	i	i	i
O=C1CC(c2ccc(F)cc2)Cc2nc(NCc3ccco3)ncc21 (centres undefined)	-1	i	i	i	i	i
COC(=O)c1cc(NC(=O)CC2SCCNC2=O)cc(C(=O)OC)c1 (centres undefined)	-0.85	i	i	i	i	i
COCCCn1c(SCC(=O)N2CC(=O)Nc3ccccc32)nnc1-c1ccoc1C	-1.7	i	i	i	i	i
CCc1cc(/C(Cc2ccccn2)=N\O)c(O)cc1O	-5.6*	i	i	i	i	i
COc1ccc(Oc2ccc(/C=C/C(=O)c3ccc(O)cc3)cc2[N+](=O)[O-])cc1	-0.38	-5.4*	i	i	i	i
N=C(N)c1ccc(OCCCCCOc2ccc(C(=N)N)cc2)cc1	1.1	i	i	34*	i	i
CCCC[C@H]1COCCS(=O)(=O)N1Cc1ccc(Br)cc1	-3.1	i	-7.1*	i	i	i
NCCSC1CC(=O)N(c2ccc(Cl)c(Cl)c2)C1=O (centres undefined)	2	i	i	i	i	i
O=C(NCc1ccco1)c1cc2c(s1)CCCCC2	0	i	-7.1*	i	i	i
Cn1cc(SCC(=O)N2CCCc3ccccc32)c2ccccc21	-6.8*	i	i	i	i	i
CCOC(=O)C1CCCN(C2=NC(=O)/C(=C/c3ccc(OC)cc3)S2)C1 (centres undefined)	-0.05	i	i	i	i	i
COc1cc(/C=C2/C(=O)c3cccc([N+](=O)[O-])c3C2=O)c(Br)cc1O	.	i	.	35*	.	i
CCOc1cc(/C=C(\C#N)C(=O)Nc2ccccc2C(=O)O)ccc1OC(=O)c1ccc(C)cc1	0.31	-4.9*	i	i	i	i
COc1cc(/C=C2\SC(=N)N(c3ccc(F)cc3)C2=O)ccc1O	-0.27	-4.9*	i	i	i	i
O=C(/C=C/c1ccccc1)CC(O)(c1ccccc1)C(F)(F)F (centres undefined)	-6.3*	i	-10*	i	i	i
CC(=O)N1c2ccc(S(=O)(=O)N(C)CC(=O)NCc3ccccc3)cc2CC1C (centres undefined)	-2	i	i	i	i	i
CC(NC(=O)CCN1C(=O)c2ccccc2C1=O)c1ccc2c(c1)CCCC2 (centres undefined)	-4.2*	i	i	i	i	i
CN(C)Cc1ccccc1C(O)(c1ccccc1)c1ccccc1	-4.7*	i	i	i	i	i
SMILES	Kir21 block	MrgX1 antag	RGS4 act	MrgX1 ag	RGS4 block	MrgX1 PAM
O=C(C[n+]1cc(-c2ccc(F)cc2)n2c1CCC2)N1c2ccccc2Sc2ccccc21	-1.2	i	-9.7*	i	i	i
COc1ccc(C(N)c2nccc3cc(OC)c(OC)cc23)cc1OC (centres undefined)	0.36	i	i	i	i	i
O=C(NCc1cccnc1)C(=O)Nc1nccs1	-1.1	i	i	i	i	i
COc1ccccc1Nc1nc(NCCO)nc(N)c1[N+](=O)[O-]	-0.02	i	i	i	i	i
CCC1=NN2C(=N)/C(=C/c3ccc(OS(=O)(=O)c4ccccc4)cc3)C(=O)N=C2S1	-0.99	i	i	39*	i	i
CCOc1ccc(C(=O)Nc2cccc(C(=O)O)c2C)cc1Cl	-1.1	i	i	i	i	i
Cc1ccc(C(=O)NNc2cc(=O)n(C)c(=O)n2C)cc1C	0.04	-5.1*	i	i	i	i
COc1ccc(/C=N/Nc2cc(C)nc3ccccc23)cc1	-6.6*	i	i	i	i	i
O=C1/C(=C/Nc2cccc([N+](=O)[O-])c2)CCc2ccccc21	0.78	i	i	i	i	i
Cc1c(C(=O)NNS(=O)(=O)c2ccccc2Cl)sc(=S)n1C	2.4	i	i	i	i	i
CNC(=O)/C(C#N)=C/c1cccc(Oc2ccccc2)c1	-5.1*	i	i	i	i	i
COc1ccc(-c2nn(-c3ccccc3)cc2/C=C2/SC(=S)N(CCC(=O)O)C2=O)c(C)c1	-0.82	i	-7.7*	i	i	i
CCc1c(O)nc(SCC(N)=O)n(-c2ccccc2F)c1=O	0.86	i	i	i	i	i
N#C/C(=C/c1ccc(Sc2nc3ccccc3[nH]2)o1)c1ccccc1F	-2.1	i	i	i	i	i
CC(NC(=O)COc1cccnc1[N+](=O)[O-])c1ccc(Cl)cc1 (centres undefined)	0.33	i	-8.1*	i	i	i
COc1ccc(NC(=O)c2cc(S(=O)(=O)N3CCCCC3)ccc2N2CCCCC2)cn1	1.9	i	-7*	i	i	i
O=C(NCc1ccc2c(c1)OCO2)c1cccs1	-0.24	i	i	i	i	i
